The results in this text go back to ChEMBL document CHEMBL1125361, “Effect of modification of the basic residues of dynorphin A-(1-13) amide on kappa opioid receptor selectivity and opioid activity” (J Med Chem, 1992).

For orientation: IC50 means the concentration that inhibits the measured activity by half. A lower IC50 goes with greater potency in that assay. A word on the Ki: it is the equilibrium dissociation constant of an inhibitor or competing ligand from its target.

Assay [1] addresses Opioid receptor (mu and kappa) (Cavia porcellus, UniProt P41144+P97266). Description: Opioid receptor activity in guinea pig ileum. The class given is functional, tissue-based. An outline of the steps: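 Isolated guinea pig ileum in tissue bath, agonist dose-response curves. When norbinaltorphimine was used, the antagonist was added 10 min before the agonist dose-response determination.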

The species entered for another assay is Cavia porcellus. In words: Potency was evaluated in guinea pig ileum relative to Dynorphin A. The class given is functional. Put shortly:
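Isolated guinea pig ileum; agonist dose–response curves were determined. In the experiments using norbinaltorphimine, the antagonist was added to the tissue bath 10 min before the agonist dose–response curve was run.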

The target in assay [2] is Kappa-type opioid receptor (Cavia porcellus, UniProt P41144). Description: Inhibition of [3H]- bremazocine to opioid receptor kappa of guinea pig […] membranes was determined. Put shortly:
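Guinea pig cerebellar membranes labelled with [3H]bremazocine at 4 °C with bestatin and 100 nM DAMGO present. Nonspecific binding defined with 1 μM Dyn A-(1-13)NH2. Ki from Cheng-Prusoff using KD 0.0549 nM for [3H]bremazocine.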

Assay [3] addresses Delta-type opioid receptor (Rattus norvegicus, UniProt P33533). Description: Inhibition of [3H]DPDPE to opioid receptor delta of rat fore brain membranes was determined. The class given is cell membranes, Membrane. Put shortly: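 [3H]DPDPE displacement from rat forebrain membranes at 4 °C, peptidase inhibitors included. Nonspecific binding taken with 10 μM unlabeled DPDPE. Cheng-Prusoff Ki using KD 7.63 nM.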

For another assay, the target named is Mu-type opioid receptor (Rattus norvegicus, UniProt P33535). Description: Inhibition of [3H]DAMGO to opioid receptor mu of rat fore brain membranes was determined. The class given is cell membranes, Membrane. Put shortly:
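Rat forebrain membranes with [3H]DAMGO at 4 °C in presence of peptidase inhibitors. Nonspecific binding defined by 10 μM levorphanol. Ki derived via Cheng-Prusoff, KD 0.314 nM.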

Mu-type opioid receptor, sequence (P33535 whole entry): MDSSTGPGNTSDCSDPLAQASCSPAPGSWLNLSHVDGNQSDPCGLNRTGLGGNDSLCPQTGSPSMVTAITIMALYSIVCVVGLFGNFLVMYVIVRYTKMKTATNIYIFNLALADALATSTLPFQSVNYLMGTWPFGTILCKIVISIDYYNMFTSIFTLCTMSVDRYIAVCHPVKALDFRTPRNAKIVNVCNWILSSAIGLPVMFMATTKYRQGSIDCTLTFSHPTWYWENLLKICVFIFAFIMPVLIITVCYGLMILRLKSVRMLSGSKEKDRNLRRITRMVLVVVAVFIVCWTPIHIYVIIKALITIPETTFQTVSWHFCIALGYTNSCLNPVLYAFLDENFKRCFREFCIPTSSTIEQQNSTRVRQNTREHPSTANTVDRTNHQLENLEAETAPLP
Delta-type opioid receptor, sequence (P33533 whole entry): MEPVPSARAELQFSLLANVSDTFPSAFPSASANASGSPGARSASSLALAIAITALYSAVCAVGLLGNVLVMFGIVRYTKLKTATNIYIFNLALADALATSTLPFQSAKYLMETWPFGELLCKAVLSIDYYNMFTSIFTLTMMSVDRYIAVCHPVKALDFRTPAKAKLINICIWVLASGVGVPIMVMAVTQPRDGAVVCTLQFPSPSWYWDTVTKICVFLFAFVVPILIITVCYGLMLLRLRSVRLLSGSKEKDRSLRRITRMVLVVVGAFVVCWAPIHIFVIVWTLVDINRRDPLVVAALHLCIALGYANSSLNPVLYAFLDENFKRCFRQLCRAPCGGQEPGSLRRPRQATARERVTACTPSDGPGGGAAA
Kappa-type opioid receptor, sequence (P41144 whole entry): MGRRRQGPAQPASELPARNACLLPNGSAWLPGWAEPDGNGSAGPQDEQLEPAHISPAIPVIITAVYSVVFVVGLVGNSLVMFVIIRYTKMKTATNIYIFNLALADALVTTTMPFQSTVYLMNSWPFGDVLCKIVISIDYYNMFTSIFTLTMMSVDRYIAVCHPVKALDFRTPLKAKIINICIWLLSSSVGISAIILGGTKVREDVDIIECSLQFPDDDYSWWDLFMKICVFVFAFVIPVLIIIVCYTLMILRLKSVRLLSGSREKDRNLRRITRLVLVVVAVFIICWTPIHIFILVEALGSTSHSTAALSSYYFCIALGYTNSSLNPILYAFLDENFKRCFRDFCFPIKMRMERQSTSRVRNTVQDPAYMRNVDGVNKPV

“H-YGGFLKRIRPKLK-NH2 [listing 1 of 2 here]”: the IC50 in assay [1] was 0.25 nM. In addition, the Relative potency in the assay filed under Cavia porcellus came to 94%.

On to `CC[C@H](C)[C@H](NC(=O)[C@H](CCCN=C(N)N)NC(=O)[C@H](CCCN=C(N)N)NC(=O)[C@H](CC(C)C)NC(=O)[C@H](Cc1ccccc1)NC(=O)CNC(=O)CNC(=O)[C@@H](N)Cc1ccc(O)cc1)C(=O)N[C@@H](CCCN=C(N)N)C(=O)N1CCC[C@H]1C(=O)N[C@@H](CCCCN)C(=O)N[C@@H](CC(C)C)C(=O)N[C@@H](CCCCNC(C)=O)C(N)=O`, for which, in assay [1], the IC50 was 0.19 nM. The Ki came out at 0.15 nM in assay [2], 4.6 nM in assay [3] and 0.061 nM on Mu-type opioid receptor. In the assay filed under Cavia porcellus, this molecule yielded a Relative potency of 126%.

Turning to “H-YGGFLRRIKPKLK-NH2 [listing 1 of 2 here]”, the IC50 in assay [1] worked out at 0.27 nM. In addition, the Relative potency in the assay listed under Cavia porcellus is given as 89%.

For the molecule “H-YGGFLRKIRPKLK-NH2 [listing 1 of 2 here]”, the inhibitory constant (Ki) in assay [2] was found to be 0.021 nM; in assay [3], 1.6 nM; at Mu-type opioid receptor, 0.055 nM.

Regarding “H-YGGFLRRIKPKLK-NH2 [listing 2 of 2 here]”, the Ki was determined as 0.0067 nM in assay [2], 1.9 nM in assay [3] and 0.046 nM on Mu-type opioid receptor.

As for `CC[C@H](C)[C@H](NC(=O)[C@H](CCCN=C(N)N)NC(=O)[C@H](CCCN=C(N)N)NC(=O)[C@H](CC(C)C)NC(=O)[C@H](Cc1ccccc1)NC(=O)CNC(=O)CNC(=O)[C@@H](N)Cc1ccc(O)cc1)C(=O)N[C@@H](CCCN=C(N)N)C(=O)N1CCC[C@H]1C(=O)N[C@@H](CCCCNC(C)=O)C(=O)N[C@@H](CC(C)C)C(=O)N[C@@H](CCCCN)C(N)=O`, in assay [1], the IC50 is on record as 0.16 nM. The inhibition constant Ki in assay [2] worked out at 0.053 nM; in assay [3] it was 0.45 nM; on Mu-type opioid receptor it was 0.03 nM. In the assay filed under Cavia porcellus, this molecule returned a Relative potency of 148%.

Molecule H-YGGFLRK(Ac)IRPKLK-NH2 had a 50% inhibitory concentration (IC50) in assay [1] of 0.34 nM. Moreover, the inhibition constant Ki in assay [2] turned out to be 0.14 nM; in assay [3], 1.1 nM; at Mu-type opioid receptor, 0.18 nM. For the same molecule, the Relative potency in the assay listed under Cavia porcellus amounted to 69%.

With “H-YGGFLRKIRPKLK-NH2 [listing 2 of 2 here]”, in assay [1], the IC50 was 0.19 nM. For the same molecule, the Relative potency in the assay filed under Cavia porcellus is 122%.

Turning to “H-YGGFLKRIRPKLK-NH2 [listing 2 of 2 here]”, the Ki in assay [2] stood at 0.02 nM; in assay [3], 5.9 nM; on Mu-type opioid receptor it was 0.075 nM.

Turning to `CC[C@H](C)[C@H](NC(=O)[C@H](CCCN=C(N)N)NC(=O)[C@H](CCCN=C(N)N)NC(=O)[C@H](CC(C)C)NC(=O)[C@H](Cc1ccccc1)NC(=O)CNC(=O)CNC(=O)[C@@H](N)Cc1ccc(O)cc1)C(=O)N[C@@H](CCCCNC(C)=O)C(=O)N1CCC[C@H]1C(=O)N[C@@H](CCCCN)C(=O)N[C@@H](CC(C)C)C(=O)N[C@@H](CCCCN)C(N)=O`, in assay [1], the concentration for half-maximal inhibition (IC50) was found to be 0.26 nM. Moreover, the values for the inhibitory constant (Ki) (in assay [2]; in assay [3]; at Mu-type opioid receptor) were 0.0042 nM, 1.3 nM and 0.043 nM, respectively. In the assay listed under Cavia porcellus, the Relative potency came to 91%.

Take H-YGGFLK(Ac)RIRPKLK-NH2: in assay [1], the IC50 was determined as 0.64 nM. Besides, the Ki in assay [2] worked out at 0.024 nM; in assay [3], 0.42 nM; at Mu-type opioid receptor, 0.018 nM. The Relative potency in the assay filed under Cavia porcellus worked out at 37%.

`CC[C@H](C)[C@H](NC(=O)[C@H](CCCN=C(N)N)NC(=O)[C@H](CCCN=C(N)N)NC(=O)[C@H](CC(C)C)NC(=O)[C@H](Cc1ccccc1)NC(=O)CNC(=O)CNC(=O)[C@@H](N)Cc1ccc(O)cc1)C(=O)N[C@@H](CCCN=C(N)N)C(=O)N1CCC[C@H]1C(=O)N[C@@H](CCCCN)C(=O)N[C@@H](CC(C)C)C(=O)N[C@@H](CCCCN)C(N)=O`: the half-inhibitory concentration (IC50) in assay [1] turned out to be 0.24 nM. The figures for the inhibition constant Ki (in assay [2]; in assay [3]; on Mu-type opioid receptor) were 0.023 nM, 1.9 nM and 0.4 nM, respectively. The molecule also yielded a Relative potency in the assay listed under Cavia porcellus of 100%.
